The text below walks through data of ChEMBL document CHEMBL1122463, “2,3-dihydro-3-(1-pyrryl)spiro[benzofuran-2,4'-piperidine]s and 2,3-dihydro-3-(1-pyrryl)spiro[benzofuran-2,3'-pyrrolidine]s: novel antihypertensive agents” (1983).

SMILES strings stand for the structures.

Type in all cases: functional, Blood
The species entered for assay [1] is Rattus norvegicus. Briefly: Oral hypotensive activity in spontaneously hypertensive rats by using tail-cuff method measured as the initial BP. The gist of the method:
(§1)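 Okamoto-Aoki strain spontaneously hypertensive rats. Compounds were suspended in distilled water with Tween 80 and given orally every day at 50, 30, 10 or 3 mg/kg. Systolic BP was measured by tail-cuff plethysmography on day 1 (predose and 2 h), day 3 (predose and 2 h) and day 5 (predose, 2 and 4 h). The screen used 4 rats; dose-response used 4–8 rats per dose.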

For assay [2], the species on record is Rattus norvegicus. Briefly: Oral hypotensive activity in spontaneously hypertensive rats by using tail-cuff method measured as change in systolic BP. The gist of the method: (§2)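 Okamoto-Aoki spontaneously hypertensive rats. Compound suspended in distilled water with Tween 80, given po daily, screening dose 50 mg/kg, dose-response at 50, 30, 10 or 3 mg/kg unless stated. Systolic BP by tail-cuff plethysmography on day 1 predose and 2 h, day 3 predose and 2 h, and day 5 predose, 2 and 4 h. Reported as peak decrease on day 3 (or day 5) at 2 h ± SEM. n = 4 in screen, 4–8 per dose.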

For assay [3], the system named is Rattus norvegicus. Briefly: (§3) Oral hypotensive activity in spontaneously hypertensive rats by using tail-cuff method measured as change in systolic BP at the dose of 10 mg/kg po. In outline:
(§4)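 SHR of the Okamoto-Aoki strain, dosed orally every day with compound suspended in distilled water with Tween 80. Systolic pressure was taken by tail-cuff plethysmography on day 1 (predose, 2 h), day 3 (predose, 2 h) and day 5 (predose, 2 and 4 h). Initial BP is the pretreatment systolic pressure, with 4–8 rats per dose in the dose-response screen.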

For assay [4], the system named is Rattus norvegicus. Briefly: (§5) Oral hypotensive activity in spontaneously hypertensive rats by using tail-cuff method measured as change in systolic BP at the dose of 25 mg/kg po. In outline: as §4
In assay [5] the test system is Rattus norvegicus. Briefly: (§6) Oral hypotensive activity in spontaneously hypertensive rats by using tail-cuff method measured as change in systolic BP at the dose of 50 mg/kg po. The gist of the method:
as §1

Assay [6] has as its system Rattus norvegicus. Briefly: (§7) Oral hypotensive activity in spontaneously hypertensive rats by using tail-cuff method measured as change in systolic BP at the dose of 5 mg/kg po. The gist of the method: as §1
Assay [7] concerns Rattus norvegicus. Described as §3. In outline: as §2
This is another data set of the same source.

In assay [8] the test system is Rattus norvegicus. The assay is described as §5. In outline: as §2
This is another data set of the same source.

Assay [9] has as its system Rattus norvegicus. The assay is described as §6. The gist of the method: as §2
The source holds these as a separate data set.

Assay [10] relates to Rattus norvegicus. Described as §7. In outline:
as §2
This is another data set of the same source.

Assay [11] deals with Rattus norvegicus. The description is as §7. In outline: as §4
The source holds these as a separate data set.

The species named for assay [12] is Rattus norvegicus. Briefly: Hypotensive activity in renal hypertensive rats by using tail-cuff method measured as BP on (1/2) day/h postdrug. The gist of the method:
(§8)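 Renal hypertension made in male Sprague-Dawley rats (Grollman modification). Under pentobarbital (50 mg/kg ip), the right kidney was removed and silk sutures tied around both poles of the left kidney to constrict it. After 3 weeks, rats with systolic BP >150 mmHg were used. Compound given po daily to 4 rats. Systolic BP by tail-cuff plethysmography at the listed day/hour after dosing.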

The species named for assay [13] is Rattus norvegicus. Briefly: Hypotensive activity in renal hypertensive rats by using tail-cuff method measured as BP on (2/0) day/h postdrug. The gist of the method:
as §8

The species entered for assay [14] is Rattus norvegicus. Briefly: Hypotensive activity in renal hypertensive rats by using tail-cuff method measured as BP on (2/2) day/h postdrug. The gist of the method:
as §8

The species named for assay [15] is Rattus norvegicus. Briefly: Hypotensive activity in renal hypertensive rats by using tail-cuff method measured as BP on (3/0) day/h postdrug. In outline: as §8
The species entered for assay [16] is Rattus norvegicus. Briefly: Hypotensive activity in renal hypertensive rats by using tail-cuff method measured as BP on (3/2)day/h postdrug. In outline: as §8
The species entered for assay [17] is Rattus norvegicus. Briefly: Hypotensive activity in renal hypertensive rats by using tail-cuff method measured as initial BP. In outline: as §8

In the assay filed under Rattus norvegicus [1], `OCCN1CCC2(CC1)Oc1ccccc1C2n1cccc1` (stereo not given) came in with a BP of 170 mmHg. The Delta blood pressure in the assay filed under Rattus norvegicus [2] came to 39 mmHg.
In the case of `c1ccc(CN2CCC3(C2)Oc2ccccc2C3n2cccc2)cc1` (stereo not given), the BP is on record as 171 mmHg in the assay with Rattus norvegicus [3], 185 mmHg in the assay on Rattus norvegicus [4], 211 mmHg in the assay on Rattus norvegicus [5] and 198 mmHg with Rattus norvegicus [6]. Also, the Delta blood pressure in the assay with Rattus norvegicus [7] is -10 mmHg; in the assay on Rattus norvegicus [8] it was 18 mmHg; with Rattus norvegicus [9] it was 42 mmHg; in the assay with Rattus norvegicus [10] it was 27 mmHg.
In the assay listed under Rattus norvegicus [1], `CCN(CC)CCN1CCC2(CC1)Oc1ccccc1C2n1cccc1` (stereo not given) gave a BP of 185 mmHg. The compound also registered a Delta blood pressure in the assay filed under Rattus norvegicus [2] of 38 mmHg.
On to `c1ccc2c(c1)OC1(CCNC1)C2n1cccc1` (stereo not given), for which the BP was 179 mmHg with Rattus norvegicus [3], 181 mmHg in the assay on Rattus norvegicus [4], 223 mmHg in the assay with Rattus norvegicus [5] and 200 mmHg in the assay on Rattus norvegicus [6]. The Delta blood pressure is on record as 36 mmHg in the assay on Rattus norvegicus [3], 13 mmHg with Rattus norvegicus [4], 58 mmHg in the assay on Rattus norvegicus [5] and 17 mmHg in the assay with Rattus norvegicus [11].
In the assay with Rattus norvegicus [5] (50 mg/kg), `CN1CCC2(C1)Oc1ccccc1C2n1cccc1` (stereo in doubt; 10) showed a BP of 197 mmHg and a Delta blood pressure of 38 mmHg.
As for `CN1CCC2(C1)Oc1ccccc1C2n1cccc1` (stereo in doubt; 11), in the assay with Rattus norvegicus [5] (50 mg/kg), the BP is recorded as 180 mmHg and the Delta blood pressure is reported as 14 mmHg.
On to `C[C@H](CS)C(=O)N1CCC[C@H]1C(=O)O` [CAPTOPRIL], for which the BP in the assay listed under Rattus norvegicus [12] stood at 181 mmHg; in the assay filed under Rattus norvegicus [13], 185 mmHg; in the assay filed under Rattus norvegicus [14] it was 169 mmHg; in the assay listed under Rattus norvegicus [15], 163 mmHg; in the assay listed under Rattus norvegicus [16], 152 mmHg; in the assay listed under Rattus norvegicus [17] it was 192 mmHg.
